Vif inh: HIV Vif self-association inhibitors, primary screen, imaging, HEK293T, single point; HEK293T cells, Vif self-association by quenched fluorescence, 24 h; inhibition, % at 7.49 µM; 340,000 compounds, 0.35% hits; AID 602346, 2012; in the data active means inhibition above about 50%, passing the limit was not always enough; inconclusive means no clear call, values can overlap the other calls; inactive means below about 31%
Runt-SMMHC FRET: inhibitors of RUNX1 Runt–CBFb-SMMHC binding, primary screen, biochemical, FRET, Cerulean-Runt, Venus-CBFb-SMMHC, uHTS | Runt-related transcription factor 1 (Homo sapiens) + Core-binding factor subunit beta … | Cerulean-Runt/Venus-CBFb-SMMHC FRET ratio 530/480, 1 h | inhibition, % at 20 µM | 220,000 compounds, 0.74% hits | AID 1434, 2008;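 active means mean inhibition across duplicate retests at 20 µM reaching about 50%, limit read from the data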;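 further: 0% = DMSO wells and 100% = wells with excess untagged CBFb-SMMHC; inhibitors lower the FRET ratio by blocking Runt binding to CBFb-SMMHC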
Target sequence (Q01196 whole entry, looked up): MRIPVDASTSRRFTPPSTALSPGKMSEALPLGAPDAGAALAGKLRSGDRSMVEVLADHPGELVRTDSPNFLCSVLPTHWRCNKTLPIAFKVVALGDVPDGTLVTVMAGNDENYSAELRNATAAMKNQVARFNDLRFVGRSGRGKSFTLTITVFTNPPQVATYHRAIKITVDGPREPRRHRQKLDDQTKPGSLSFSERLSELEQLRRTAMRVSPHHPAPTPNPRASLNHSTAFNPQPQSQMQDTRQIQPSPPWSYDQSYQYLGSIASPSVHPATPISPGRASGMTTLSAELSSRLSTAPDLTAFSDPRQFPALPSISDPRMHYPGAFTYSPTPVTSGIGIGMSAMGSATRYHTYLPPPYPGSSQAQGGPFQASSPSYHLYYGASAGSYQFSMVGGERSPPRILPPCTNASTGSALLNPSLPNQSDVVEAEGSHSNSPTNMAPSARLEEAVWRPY
Target sequence (Q13951 whole entry, looked up): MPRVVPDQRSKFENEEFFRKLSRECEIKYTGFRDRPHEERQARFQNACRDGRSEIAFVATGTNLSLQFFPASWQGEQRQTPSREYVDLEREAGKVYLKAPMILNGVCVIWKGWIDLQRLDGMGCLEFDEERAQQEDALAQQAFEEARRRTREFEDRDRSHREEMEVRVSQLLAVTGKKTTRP
RanGTP-Impb inh: inhibitors of RanGTP-importin-beta interaction, primary screen, biochemical, FRET, CFP-Ran, YFP-importin-beta, homogeneous; Ran GTPase (GTP-bound) - importin-beta complex; cell-free CFP-Ran/YFP-importin-beta FRET ratio; inhibition, % (test concentration not listed); 300,000 compounds, 1.1% hits;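 active means more than half of the replicate wells show a fall in the fluorescence ratio signal beyond about 16%, limit read from the data, passing the limit was not always enough; inconclusive means exactly half of the replicate wells pass the set limit; inactive means fewer than half of replicates pass the limit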;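 further: 0% = DMSO wells and 100% = Ran loaded with GDP instead of GTP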
Rce1 inh: yeast Rce1p protease inhibitors, primary screen, biochemical, fluorescence, cell-free homogeneous; 290,000 compounds, 0.27% hits; AID 2563, 2010; calls only; CAAX prenyl protease 2 (Saccharomyces cerevisiae (strain ATCC 204508 / S288c)), Q03530; yeast membranes, quenched prenylated peptide cleavage fluorescence;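 active means fall in fluorescence gain of 50% or more versus controls, with final raw signal at or below 3038400; inconclusive means same 50% fall but final raw signal above 3038400; inactive means fall in fluorescence gain under 50%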;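 further: plate controls were neutral control wells for no effect and wells lacking membranes for full effect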
Runt-CBFb FRET: inhibitors of RUNX1 Runt–CBFb binding, primary screen, biochemical, FRET, Cerulean-Runt, Venus-CBFb, uHTS | Runt-related transcription factor 1 (Homo sapiens) + Core-binding factor subunit beta … | 220,000 compounds, 0.46% hits | inhibition, % at 20 µM | AID 1496, 2009 | Cerulean-Runt/Venus-CBFb FRET ratio 530/480, 1 h;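 active means inhibition over about 50% at 20 µM in the single-dose screen, limit read from the data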;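 further: 0% = DMSO wells and 100% = excess unlabeled CBFb competitor control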
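test system = Cerulean-Runt domain fusion protein, energy donor | probe or stimulus = Venus-CBFb binding partner, 100 nM | incubation = two 1 h room-temperature incubations shielded from light | detection = fluorescence energy transfer, 422 nm excitation, 530/480 nm emission | measure = loss of energy transfer signal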
An asterisk follows results filed as active. Most compounds without a hit are left out; they make up all but 1.7% or so of the library.

How did C(=N\n1cnnc1)/c1ccc(N2CCOCC2)cc1 do in these assays?
Vif inh: -1; Runt-SMMHC FRET: 2; RanGTP-Impb inh: inconclusive; Rce1 inh: inactive; Runt-CBFb FRET: -1

How did COc1ccc(CCNC(=O)c2cc3c(=O)n4cccc(C)c4nc3n(Cc3ccco3)c2=N)cc1OC do in these assays?
Vif inh: 8; RanGTP-Impb inh: 53*; Rce1 inh: inactive

How did O=S(=O)(Nc1nc2ccccc2nc1Nc1ccc(N2CCOCC2)cc1)c1cc(Cl)ccc1Cl do in these assays?
Vif inh: -7; Runt-SMMHC FRET: -7; RanGTP-Impb inh: 37*; Rce1 inh: inactive; Runt-CBFb FRET: 2

Results for Cc1nn(C)c2nc(-c3cccs3)cc(C(F)(F)F)c12 ?
Vif inh: 3; Runt-SMMHC FRET: -3; RanGTP-Impb inh: -1; Rce1 inh: inactive; Runt-CBFb FRET: -3

What do the screens show for `CC(C)(C)c1ccc(C(O)c2ncc(-c3cccc(F)c3)[nH]2)cc1` (stereo unspecified)?
Vif inh: -6

How did Cc1cccc(C(=O)NN2S(=O)(=O)c3ccccc3S2(=O)=O)c1 do in these assays?
Vif inh: -8; Runt-SMMHC FRET: 33; RanGTP-Impb inh: 2; Rce1 inh: inactive; Runt-CBFb FRET: 0

How did CCOCCOC(=O)c1ccc(NC(=O)c2cc3ccccc3o2)cc1 do in these assays?
Vif inh: -5

What do the screens show for `CCOC(=O)c1c(N2C(=O)C=CC2=O)sc(C)c1C`?
Vif inh: -2; Runt-SMMHC FRET: 62*; RanGTP-Impb inh: 1; Rce1 inh: inactive; Runt-CBFb FRET: 47

How did CCN(CC)c1ccc(/C=N/NC(=O)CNC(=O)c2ccc3c(c2)OCCO3)cc1 do in these assays?
Vif inh: -5; RanGTP-Impb inh: 0; Rce1 inh: inactive

How did Cc1cc(N)ccc1NC(=O)c1ccccc1 do in these assays?
Vif inh: 8; Runt-SMMHC FRET: -2; RanGTP-Impb inh: -4; Runt-CBFb FRET: 1

What do the screens show for `CCOC(=O)/C(=C/c1ccc(N2CCC(c3ccccc3)=N2)cc1)C(C)=O`?
Vif inh: -15; Runt-SMMHC FRET: 79*; RanGTP-Impb inh: -2; Rce1 inh: inactive; Runt-CBFb FRET: 5

Results for COc1ccc(-c2c(C)n([O-])c3c([n+]2=O)CCCCC3)cc1OC ?
Vif inh: 9; Runt-SMMHC FRET: 0; RanGTP-Impb inh: -3; Rce1 inh: inactive; Runt-CBFb FRET: -1

Results for CCC(=O)Oc1ccc2c(c1)O/C(=C\c1ccco1)C2=O ?
Vif inh: -3; Runt-SMMHC FRET: 81*; RanGTP-Impb inh: -21; Rce1 inh: inactive; Runt-CBFb FRET: -114

What do the screens show for `CCCCN(CC)C(=O)c1cc2cc3ccc(OC)cc3nc2o1`?
Runt-SMMHC FRET: 3; RanGTP-Impb inh: 59*; Rce1 inh: inactive; Runt-CBFb FRET: -5

What do the screens show for `COc1ccc(C(=O)N2CCOC2CNC(=O)C(=O)NCc2ccccn2)cc1` (stereo unspecified)?
Vif inh: 13

What do the screens show for `Cc1cc(/C=C2\SC(=S)N(Cc3ccco3)C2=O)c(C)n1-c1cccnc1`?
Vif inh: 187*; Runt-SMMHC FRET: -163; RanGTP-Impb inh: 21*; Rce1 inh: inactive; Runt-CBFb FRET: -32

How did COc1cc(S(=O)(=O)NCc2ccc(F)cc2)ccc1-n1cnnn1 do in these assays?
Vif inh: 29; RanGTP-Impb inh: -7; Rce1 inh: inactive

What do the screens show for `O=C(COc1ccccc1Cl)Nc1ccc(CN2CCCCC2)cc1`?
Vif inh: 0; Runt-SMMHC FRET: -2; RanGTP-Impb inh: 31*; Rce1 inh: inactive; Runt-CBFb FRET: -1

What do the screens show for `c1cnc2nc(-c3ccc4c(c3)OCO4)cn2c1`?
Vif inh: -4; Runt-SMMHC FRET: 1; RanGTP-Impb inh: 4; Rce1 inh: inactive; Runt-CBFb FRET: -1

What do the screens show for `CCOc1ccc2nc(CN3CCN(Cc4ccsc4)C(CCO)C3)ccc2c1` (stereo unspecified)?
Vif inh: -14; Runt-SMMHC FRET: -1; RanGTP-Impb inh: -5; Rce1 inh: inactive; Runt-CBFb FRET: 0

Results for COc1ccc(OC)c(C2C3CN(C(C)C)CC=C3C(C#N)=C(N)C2(C#N)C#N)c1 (stereo unspecified) ?
Vif inh: 95*; Runt-SMMHC FRET: 79*; RanGTP-Impb inh: 31*; Rce1 inh: inactive; Runt-CBFb FRET: 42

What do the screens show for `C[C@H](CCC(=O)O)[C@H]1CC[C@H]2[C@@H]3CC[C@@H]4C[C@H](O)CC[C@]4(C)[C@H]3CC[C@]12C`?
Vif inh: 2

How did CCc1ccc(-c2csc3[n+]2CCN3C(C)=O)cc1 do in these assays?
Vif inh: 9; Runt-SMMHC FRET: 31; RanGTP-Impb inh: 1; Rce1 inh: inactive; Runt-CBFb FRET: 4

What do the screens show for `CCC(CC)COC(=O)C1=C(C)NC(=O)NC1c1ccc(N(C)C)cc1` (stereo unspecified)?
Vif inh: 0; RanGTP-Impb inh: 16*; Rce1 inh: inactive

What do the screens show for `O=C(Cc1ccsc1)N1CCc2c([nH]c3ccccc23)C1c1ccccn1` (stereo unspecified)?
Vif inh: -8; Runt-SMMHC FRET: 2; RanGTP-Impb inh: 29*; Rce1 inh: inactive; Runt-CBFb FRET: 2

How did CN(C)c1ccc(CC(=O)N2CCCC(c3cc(C(=O)Nc4ccc(C(C)(C)C)cc4)no3)C2)cc1 (stereo unspecified) do in these assays?
Vif inh: -30

What do the screens show for `CCc1c(C)c(C#N)c2nc3ccccc3n2c1NC`?
Vif inh: -6; RanGTP-Impb inh: 0; Rce1 inh: inactive

Results for Cc1ccc(-c2nnc(SCC(=O)NCCN3C(=O)CSC3=O)n2C)cc1 ?
Vif inh: -2

Results for COc1cc2c(cc1OC)C(C)N(C(=O)CCNC(=O)c1ccccc1)CC2 (stereo unspecified) ?
Vif inh: -3; RanGTP-Impb inh: 4; Rce1 inh: active

How did O=C(c1nc2ccc(Cl)cn2c1CN1CCC[C@H]1CO)N1CCc2ccccc2C1 do in these assays?
Vif inh: -1

Results for CCC(=O)N(CCC1(C(C)C)CCOC(C)(C)C1)Cc1ccco1 (stereo unspecified) ?
Vif inh: 109*; Runt-SMMHC FRET: -66; RanGTP-Impb inh: 5; Rce1 inh: inactive; Runt-CBFb FRET: -2

How did CCC1(CC)NC(=O)N(CC(=O)Nc2ccc(OCc3ccccc3)cc2)C1=O do in these assays?
Vif inh: 55*

What do the screens show for `COCCCn1c(=N)c(C(N)=S)cc2c(=O)n3cccc(C)c3nc21`?
Vif inh: -12; RanGTP-Impb inh: active; Rce1 inh: inactive

How did CCOC(=O)c1cc(-c2csc(N/N=C/c3ccccc3Cl)n2)on1 do in these assays?
Vif inh: 11; Runt-SMMHC FRET: 16; RanGTP-Impb inh: 42*; Rce1 inh: inactive; Runt-CBFb FRET: 7
